Results from ChEMBL document CHEMBL3124898, “Constituents of an extract of Cryptocarya rubra housed in a repository with cytotoxic and glucose transport inhibitory effects” (J Nat Prod, 2014).

What was measured:
HT-29 = experiment: Cytotoxicity against human HT-29 cells; format: functional, cell-based
In short: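 HT-29 human colon cancer cells treated with serial dilutions of test samples. IC50 derived by nonlinear regression. Measured in triplicate in two independent experiments. Paclitaxel served as positive control.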

[1] = biological target: T1, Solute carrier family 2, facilitated glucose transporter member 1 (Homo sapiens) (UniProt P11166); experiment: Inhibition of GLUT-1 in human H1299 cells assessed as 2-deoxy-D-[3H]glucose uptake at 30 uM incubated for 15 mins prior to 2-deoxy-D-[3H]glucose challenge measured after 10 mins by liquid scintillation counting analysis (reference value: 100%); format: cell-based; parameters: scale not given: the % may be the effect or the level left
T1 sequence (whole entry): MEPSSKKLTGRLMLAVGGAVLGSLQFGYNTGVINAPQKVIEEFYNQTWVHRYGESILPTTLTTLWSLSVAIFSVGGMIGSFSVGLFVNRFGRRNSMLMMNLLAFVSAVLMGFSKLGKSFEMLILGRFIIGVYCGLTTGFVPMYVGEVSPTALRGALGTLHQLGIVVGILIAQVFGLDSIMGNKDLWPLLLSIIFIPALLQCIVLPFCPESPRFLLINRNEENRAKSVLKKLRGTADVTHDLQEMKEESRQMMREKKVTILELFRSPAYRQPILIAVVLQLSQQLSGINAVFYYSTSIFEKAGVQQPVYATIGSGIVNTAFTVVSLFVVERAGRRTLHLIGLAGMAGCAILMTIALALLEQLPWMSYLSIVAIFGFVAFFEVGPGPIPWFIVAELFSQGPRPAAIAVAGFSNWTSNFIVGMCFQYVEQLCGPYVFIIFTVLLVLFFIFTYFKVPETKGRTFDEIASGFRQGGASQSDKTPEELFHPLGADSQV
In short: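 Before dosing, H1299 human lung cancer cells were washed and held in serum-free DMEM for 2 h at 37 °C in 10% CO2, then in KRP buffer for 30 min at 37 °C. Compound was added at 30 μM final and incubated 15 min at 37 °C. Uptake was started with 37 MBq/L 2-deoxy-3H glucose plus 1 mM glucose (final) and stopped after 10 min by three cold PBS washes. Cells were NaOH-lysed and lysate radioactivity read by scintillation counting. Vehicle served as negative control and WZB117 (30 μM) as positive control. n = 3.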

P388 = experiment: Cytotoxicity against mouse P388 cells; format: functional, cell-based

Row | SMILES | IC50 (HT-29) | Activity [1] | IC50 (P388)
1 | O=C1C[C@@H]2C3=C(O[C@H](c4ccccc4)CC3=O)[C@@H]3[C@H]([C@@H]2O1)[C@H]1C[C@@H]2OC(=O)C[C@@H]2[C@@]3(C(=O)/C=C/c2ccccc2)C1=O | > 10 µM |  | 
2 | O=C1C[C@@H]2C3=C(C=C[C@@H]2O1)O[C@@H](c1ccccc1)CC3=O [CRYPTOCARYANONE A] | 10.9 µM |  | 
3 | O=C(O)C[C@H]1CC=CC(=O)/C1=C(O)/C=C/c1ccccc1 | > 10 µg/mL |  | 
4 | O=C1CCC[C@@H]2C[C@H](C[C@](O)(CCc3ccccc3)O2)c2c(cc(O)c(C(=O)/C=C/c3ccccc3)c2O)O1 | > 10 µM |  | 
5 | O=C(Oc1cccc(F)c1OC(=O)c1cccc(O)c1)c1cccc(O)c1 |  | 15.7% | 
6 | O=C1C[C@@H]2/C(=C(O)\C=C\c3ccccc3)C(=O)C=C[C@@H]2O1 [CRYPTOCARYONE] | 0.32 µM | 58.7% | 0.04 µM
7 | O=C1C[C@@H]2C3=C(O[C@H](c4ccccc4)CC3=O)[C@@H]3[C@@H]([C@@H]4C=C5O[C@H](c6ccccc6)CC(=O)[C@@]53[C@H]3CC(=O)O[C@@H]43)[C@@H]2O1 | > 10 µM |  | 
8 | O=C(/C=C/c1ccc(O)cc1)OCCCCCCCCCCCCCCCCOC(=O)/C=C/c1ccc(O)cc1 | > 10 µM |  | 
9 | CC(=O)O[C@H]1C(=O)[C@@]2(C)[C@H]([C@H](OC(=O)c3ccccc3)[C@]3(O)C[C@H](OC(=O)[C@H](O)[C@@H](NC(=O)c4ccccc4)c4ccccc4)C(C)=C1C3(C)C)[C@]1(OC(C)=O)CO[C@@H]1C[C@@H]2O [PACLITAXEL] | > 10 µM |  | 
